Source: PubChem
This is a sample that favours compounds with a hit; in the whole collection about 6.6% have one here.
HEK293 NFkB inh: inhibitors of PMA/ionomycin-induced NF-kB reporter, primary screen, antigen receptor NF-kB inhibitor project, cell-based, HEK-293 luciferase reporter, luminescence; 62,000 compounds, 0.21% hits; inhibition, % at 3 µM; HEK-293 NF-kB luciferase reporter;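 active = inhibition above the mean of all tested compounds plus 3 SD, cut at about 40% in these data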;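 also: 0% = stimulated DMSO wells and 100% = 10 µM reference inhibitor 5653914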
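System – HEK-293 cells with stable firefly luciferase reporter driven by four HIV NF-kB elements · Doses – one dose, 3 µM · Schedule – 1 h compound pre-incubation, 16 h PMA/ionomycin at 37 °C · Technique – luminescence from luciferase substrate reagent · Measure – percent inhibition normalized per plate to DMSO and reference-inhibitor controls · Replicates – tested once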
M1 antag: antagonists of rat M1 muscarinic receptor; Muscarinic acetylcholine receptor M1 (Rattus norvegicus), P08482; CHO-M1 cells, Fluo-4 calcium, ACh EC80 antagonist mode; hits give low values; B-score at 10 µM; 64,000 compounds, 3.4% hits; AID 628, 2007;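 active = calcium fluorescence response, raw or row-and-column corrected B-score, differing from the plate sample mean either way at a set confidence level, mostly lower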
BAP1 inh: inhibitors of BAP1 deubiquitinase, primary screen, biochemical, Ub-AMC fluorescence, kinetic; Ubiquitin carboxyl-terminal hydrolase BAP1 (Homo sapiens), Q92560; recombinant BAP1, Ub-AMC hydrolysis fluorescence kinetic; hits give low values; calls only at 20 µM; 72,000 compounds, 0.48% hits; AID 436, 2006;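 active = activity remaining at or below 50% of control, provided the compound also passes the data quality filters; inactive = the rest, including low values that fail the filters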;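 also: 100% = DMSO wells rate and 0% = substrate alone blank rate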
JNK3 blocker: JNK3 kinase activity inhibitors, primary screen, biochemical, human, purified enzyme; Mitogen-activated protein kinase 10 (Homo sapiens), P53779; 60,000 compounds, 0.61% hits; HTS; inhibition, % at 8 µM; in the data active = inhibition above about 17%;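 also: 0% = DMSO and 100% = reference inhibitor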
Target sequence (P53779 whole entry, looked up): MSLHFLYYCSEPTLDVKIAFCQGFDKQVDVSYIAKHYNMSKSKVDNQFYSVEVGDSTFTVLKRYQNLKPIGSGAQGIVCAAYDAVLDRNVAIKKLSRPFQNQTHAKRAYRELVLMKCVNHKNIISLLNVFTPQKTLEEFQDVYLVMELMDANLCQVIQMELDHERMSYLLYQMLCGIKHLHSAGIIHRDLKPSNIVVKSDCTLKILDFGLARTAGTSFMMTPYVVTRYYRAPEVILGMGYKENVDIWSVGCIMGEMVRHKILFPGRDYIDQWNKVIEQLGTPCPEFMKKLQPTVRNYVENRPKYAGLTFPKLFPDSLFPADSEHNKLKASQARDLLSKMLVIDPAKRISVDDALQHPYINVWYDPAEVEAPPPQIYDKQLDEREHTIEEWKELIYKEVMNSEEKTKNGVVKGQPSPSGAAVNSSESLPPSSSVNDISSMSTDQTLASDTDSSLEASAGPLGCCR
M1 agonist: M1 muscarinic receptor agonists, primary screen, CHO-M1 cells, Fluo-4 calcium, agonist mode. Muscarinic acetylcholine receptor M1. Fluo-4 calcium fluorescence; hits give high values. B-score at 10 µM. 64,000 compounds, 3% hits. AID 626, 2007;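 active = fluorescence rise, raw or as B-score row- and column-corrected plate score, outside the 99.7% band of its plate's samples, either direction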
HER2 expr 66K: inhibitors of Her2 protein expression, primary screen, SKBR-3 cells, AlphaScreen, 66K library; Receptor tyrosine-protein kinase erbB-2 (Homo sapiens), P04626; SKBR-3 HER2 protein level, 18-24 h; hits give low values; HER2 level % of control, % at 10 µM; 65,000 compounds, 0.69% hits; AID 645, 2007;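 active = HER2 level under 5% of the carrier-only control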;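 also: 100% = DMSO carrier and 0% = 500 nM PU-H71 HSP90 inhibitor; lower value means stronger loss of Her2 protein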
Active calls of the source: *; i = inactive; . = no result shown; + = active, no number.

SMILES	HEK293 NFkB inh	M1 antag	BAP1 inh	JNK3 blocker	M1 agonist	HER2 expr 66K
CCOC(=O)c1c(NC(=O)c2ccn(CC)n2)sc2c1CCCC2	20	0.0014	.	2	-0.74	91
O=C(CSc1nc2ccccc2c(=O)n1CCCC(=O)N1CCCC1)NCc1ccco1	16	-0.69	i	.	0.46	97
CC(C)c1ccc(-c2c(C#N)c(N)nc3sc(C(=O)c4ccccc4)c(N)c23)cc1	.	.	i	.	.	.
COC(=O)c1ccccc1NC(=O)COC(=O)c1ccco1	8	0.65	i	21*	-0.59	87
c1ccc(CNC2=NCCC2)nc1	13	-0.23	i	-4	0.79	-27*
Cc1ccc(S(=O)(=O)CCC(=O)c2ccc(O)cc2O)cc1	24	0.33	i	1	-0.49	-7.3*
CCn1ncc(C2=NOC(C(=O)Nc3c(C)nn(Cc4ccc(F)cc4)c3C)C2)c1C (configuration not stated)	3	-0.18	i	-1	-2.5*	98
Cc1cc(O)c(-c2cc(C(=O)NCc3ccc4c(c3)OCO4)[nH]n2)cc1C	-2	-0.081	i	-3	1.4	73
NC(=O)CN1CCCN(S(=O)(=O)c2ccc(Br)cc2)CC1	7	0.57	i	-3	0.17	115
COc1ccc2c(c1)CCc1c(C(=O)N3CC4(C)CC3CC(C)(C)C4)noc1-2 (configuration not stated)	18	0.037	i	-2	27*	64
CCOc1ccc(NC(=O)C/C(N)=N/O)cc1	10	-0.47	i	0	0.23	-21*
Cc1ccc(-c2nc3ncccc3o2)cc1NC(=O)c1cc2ccccc2o1	15	-0.5	i	4	1.8	116
COc1ccccc1N1CCN(C(=O)c2oc3ccccc3c2C)CC1	16	-4.5*	i	4	0.77	136
CCOC(=O)c1c(C)[nH]c(C(=O)OC/C(O)=C(\C#N)c2nc3ccccc3[nH]2)c1C	-3	0.91	i	-6	-0.82	-3.7*
c1ccc(CCn2nnnc2C(c2cccs2)N2CCOCC2)cc1 (configuration not stated)	13	-0.076	i	0	-0.31	91
CCOCc1nnc(NC(=O)c2cccs2)s1	13	2.1*	i	-5	0.95	79
COc1cccc(NC(=O)N2CCC(N3CCCCC3)CC2)c1	17	-0.33	i	-5	0.17	73
Cc1nn(-c2ccccc2)c(Cl)c1C1C(C#N)=C(N)Oc2n[nH]c(C)c21 (configuration not stated)	44*	0.64	i	-5	0.43	72
COc1ccc(-c2oc3ncnc(NCCCN4CCOCC4)c3c2-c2ccc(OC)cc2)cc1	29	-0.76	.	-7	0.3	-2.9*
COc1ccc(N2CCN(C(=O)Cn3nnc(-c4ccc(OC)c(OC)c4)n3)CC2)cc1	5	-0.046	i	-4	0.25	103
CCCCn1nc(NC(=O)c2cccs2)c2cc3ccccc3nc21	-2	-0.2	.	.	0.99	145
S=c1[nH]nc(-c2cccc(Br)c2)o1	0	-0.42	i	19*	0.16	96
Cc1cc(C(=O)Nc2sc3c(c2C#N)CCCC3)no1	-33	0.51	i	6	-1.9	75
CCCCSc1nc(C)cc(=O)[nH]1	.	.	i	.	.	.
Cc1c(C(=O)OCC(=O)c2c(N)n(CC(C)C)c(=O)n(C)c2=O)oc2ccccc12	6	.	i	-4	.	94
SMILES	HEK293 NFkB inh	M1 antag	BAP1 inh	JNK3 blocker	M1 agonist	HER2 expr 66K
O=C(O)c1ccc(COc2ccccc2Cl)cc1	1	1.5	i	0	-0.38	125
COc1ccc(-n2cnc3cc(NCc4ccc(Br)cc4)ccc32)cc1	.	.	i	.	.	.
Cc1cccc(NC(=O)C2CCCN2S(=O)(=O)c2cccc3cccnc23)c1 (configuration not stated)	0	0.74*	i	-4	0.72	96
O=C(O)c1ccc(CN2CCCCC2)o1	-1	-0.85	i	0	-0.34	108
C=Cc1c(C)c2cc3[nH]c(cc4nc(cc5nc(cc1[nH]2)C(C)=C5CCC(=O)O)C(CCC(=O)O)=C4C)c(C)c3C=C	.	.	+	.	.	.
NC(=O)c1c(NC(=O)C2CCCO2)sc2c1CCC2 (configuration not stated)	6	-0.021	i	31*	-0.074	84
Cc1sc2ncnc(Sc3nnnn3-c3ccc(Cl)cc3)c2c1C	21	0.28	.	-6	-0.21	-13*
O=C(NCc1ccc(F)cc1)c1cc2n(n1)C(C(F)(F)F)CC(c1ccc(Cl)cc1)N2 (configuration not stated)	.	.	i	.	.	.
CCOC(=O)C(C(=O)OCC)c1cc(Br)c2noc3c2c1C(=O)c1ccccc1-3	-2	-0.76	.	.	788*	-5.2*
Cc1cc(-c2nnco2)c(C)n1-c1ccc(F)cc1	5	0.33	.	.	0.015	4.7*
O=C(CSc1nc2ccccc2s1)Nc1nc2c(ccc3ccccc32)s1	.	.	i	.	.	.
c1cncc(-c2nc3c4ccccc4nc(N4CCC(N5CCCCC5)CC4)n3n2)c1	8	-6.7*	i	6	-0.25	76
COc1ccc(C2CC(C(F)(F)F)n3nc(C(=O)Nc4cccc5ccccc45)c(Cl)c3N2)cc1OC (configuration not stated)	.	.	i	.	.	.
COc1ccc2nc(NC(=O)CN3CCN(C)CC3)sc2c1	18	0.24	i	-8	-0.074	117
CCOc1ccc(C(=O)Nc2nccs2)cc1Br	.	.	i	.	.	.
CCOc1ccc2[nH]c(=O)c(CN(Cc3nnnn3Cc3ccco3)C3CCCCC3)cc2c1	15	-1.5	.	1	3.6*	64
O=C(NC1CCCC1)c1ccc2nc(-c3ccco3)c(-c3ccco3)nc2c1	8	0.051	i	-4	7.1*	103
CCn1cc2c(c1-c1cccc(C)c1)c(=O)n(C)c(=O)n2C	14	-0.32	i	-1	0.33	99
O=C(c1c(F)c(F)c(F)c(F)c1F)N1CCN(c2cccc(C(F)(F)F)c2)CC1	6	-1.4	i	-4	0.0063	103
